# In ChEMBL document CHEMBL1799979, “Antifolate and antiproliferative activity of 6,8,10-triazaspiro[4.5]deca-6,8-dienes and 1,3,5-triazaspiro[5.5]undeca-1,3-dienes” (Bioorg Med Chem, 2010):
# pIC50: −log10 of the molar value.
# What was measured:
# [1] = tested on: A549; assay: Antiproliferative activity against human A549 cells after 72 hrs by fluorometric microculture cytotoxicity assay; conditions: A549, 72 h
# [2] = molecular target: T1, Dihydrofolate reductase (Bos taurus, UniProt P00376); assay: Inhibition of bovine liver DHFR using dihydrofolic acid substrate by UV-visible spectrophotometry
# T1 sequence (P00376 whole entry): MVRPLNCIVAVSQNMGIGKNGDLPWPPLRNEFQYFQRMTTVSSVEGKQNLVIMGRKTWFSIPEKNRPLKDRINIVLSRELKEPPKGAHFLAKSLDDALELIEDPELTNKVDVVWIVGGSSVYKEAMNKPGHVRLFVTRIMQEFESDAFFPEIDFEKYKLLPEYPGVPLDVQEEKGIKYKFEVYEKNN
# [3] = tested on: A549; assay: Growth inhibition of human A549 cells assessed as cell growth at 6.4 uM after 72 hrs by fluorometric microculture cytotoxicity assay in presence of 20 uM thymidine relative to untreated control; format: functional; design: scale not given: the % may be the effect or the level left
# Summary of the method: (§1)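 A549 cells were seeded and incubated 24 h, then medium was swapped for medium holding a fixed compound concentration alone, or with 20 µM thymidine, 100 µM hypoxanthine, or both. Twelve wells were used per solution, with solvent-matched controls. After 72 h, cells were PBS-washed, given FDA 2 µg/mL for 45 min at 37 °C, and fluorescence read at ex 485/em 535 nm. Growth is relative to control, as mean (SEM), n = 3.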
# [4] = tested on: A549; assay: Growth inhibition of human A549 cells assessed as cell growth at 6.4 uM after 72 hrs by fluorometric microculture cytotoxicity assay in presence of 100 uM hypoxanthine relative to untreated control; format: functional; design: scale not given: the % may be the effect or the level left
# Summary of the method: as §1
# [5] = tested on: A549; assay: Growth inhibition of human A549 cells assessed as cell growth at 6.4 uM after 72 hrs by fluorometric microculture cytotoxicity assay in presence of 100 uM hypoxanthine and 20 uM thymidine relative to untreated control; format: functional; design: scale not given: the % may be the effect or the level left
# Summary of the method: as §1
# [6] = tested on: A549; assay: Growth inhibition of human A549 cells assessed as cell growth at 6.4 uM after 72 hrs by fluorometric microculture cytotoxicity assay relative to untreated control; format: functional; conditions: A549, 72 h, read-out: Activity
# Summary of the method: as §1
# [7] = tested on: A549; assay: Growth inhibition of human A549 cells assessed as cell growth at 370 nM after 72 hrs by fluorometric microculture cytotoxicity assay relative to untreated control; format: functional; conditions: A549, 72 h, read-out: Activity
# Summary of the method: as §1
# [8] = tested on: A549; assay: Growth inhibition of human A549 cells assessed as cell growth at 370 nM after 72 hrs by fluorometric microculture cytotoxicity assay in presence of 20 uM thymidine relative to untreated control; format: functional; design: scale not given: the % may be the effect or the level left
# Summary of the method: as §1
# [9] = tested on: A549; assay: Growth inhibition of human A549 cells assessed as cell growth at 370 nM after 72 hrs by fluorometric microculture cytotoxicity assay in presence of 100 uM hypoxanthine relative to untreated control; format: functional; design: scale not given: the % may be the effect or the level left
# Summary of the method: as §1
# [10] = tested on: A549; assay: Growth inhibition of human A549 cells assessed as cell growth at 370 nM after 72 hrs by fluorometric microculture cytotoxicity assay in presence of 100 uM hypoxanthine and 20 uM thymidine relative to untreated control; format: functional; design: scale not given: the % may be the effect or the level left
# Summary of the method: as §1
# [11] = tested on: A549; assay: Growth inhibition of human A549 cells assessed as cell growth at 270 nM after 72 hrs by fluorometric microculture cytotoxicity assay in presence of 100 uM hypoxanthine and 20 uM thymidine relative to untreated control; format: functional; design: scale not given: the % may be the effect or the level left
# Summary of the method: as §1
# [12] = tested on: A549; assay: Growth inhibition of human A549 cells assessed as cell growth at 270 nM after 72 hrs by fluorometric microculture cytotoxicity assay in presence of 100 uM hypoxanthine relative to untreated control; format: functional; design: scale not given: the % may be the effect or the level left
# Summary of the method: as §1
# [13] = tested on: A549; assay: Growth inhibition of human A549 cells assessed as cell growth at 270 nM after 72 hrs by fluorometric microculture cytotoxicity assay relative to untreated control; format: functional; conditions: A549, 72 h, read-out: Activity
# Summary of the method: as §1
# [14] = tested on: A549; assay: Growth inhibition of human A549 cells assessed as cell growth at 270 nM after 72 hrs by fluorometric microculture cytotoxicity assay in presence of 20 uM thymidine relative to untreated control; format: functional; design: scale not given: the % may be the effect or the level left
# Summary of the method: as §1
Structure (SMILES),pIC50 [1],pIC50 [2],other results
COc1ccc(OCCCON2C(N)=NC(N)=NC23CCCC3)cc1,7.23,7.95,
NC1=NC2(CCCCC2)N(OCCCOc2ccccc2)C(N)=N1,7.16,,
CC(C)(C)c1ccc(OCCCON2C(N)=NC(N)=NC23CCCC3)cc1,6.80,7.77,
NC1=NC2(CCCCC2)N(OCCCOc2ccc(F)cc2)C(N)=N1,7.23,7.81,
Cc1ccc(OCCCON2C(N)=NC(N)=NC23CCCCC3)cc1,7.08,7.76,
COc1ccc(OCCCON2C(N)=NC(N)=NC23CCCCC3)cc1,7.29,8.21,
NC1=NC2(CCCCC2)N(OCCCOc2ccc([N+](=O)[O-])cc2)C(N)=N1,6.48,7.83,
NC1=NC2(CCCC2)N(OCCCOc2ccccc2)C(N)=N1,7.40,,
NC1=NC2(CCCCC2)N(OCCCOc2ccc(S(N)(=O)=O)cc2)C(N)=N1,6.78,8.25,
Nc1nc2[nH]cc(CCc3ccc(C(=O)N[C@@H](CCC(=O)O)C(=O)O)cc3)c2c(=O)[nH]1 [PEMETREXED],,,Activity [3]: 84.5%; Activity [4]: 12.6%; Activity [5]: 99.3%; growth at 6.4 µM [6]: 11.7%
CC(=O)c1ccc(OCCCON2C(N)=NC(N)=NC23CCCCC3)cc1,6.84,7.88,
N#Cc1ccc(OCCCON2C(N)=NC(N)=NC23CCCC3)cc1,7.22,8.12,
CC(C)(C)c1ccc(OCCCON2C(N)=NC(N)=NC23CCCCC3)cc1,6.30,7.67,
N#Cc1ccc(OCCCON2C(N)=NC(N)=NC23CCCCC3)cc1,6.93,8.01,
NC1=NC2(CCCC2)N(OCCCOc2ccc([N+](=O)[O-])cc2)C(N)=N1,7.18,8.08,
NC1=NC2(CCCCC2)N(OCCCOc2ccc(Cl)cc2)C(N)=N1,7.30,7.86,
CC(=O)c1ccc(OCCCON2C(N)=NC(N)=NC23CCCC3)cc1,7.22,8.04,
NC1=NC2(CCCC2)N(OCCCOc2ccc(F)cc2)C(N)=N1,7.23,8.00,
Cc1ccc(OCCCON2C(N)=NC(N)=NC23CCCC3)cc1,7.32,8.02,
CN(Cc1cnc2nc(N)nc(N)c2n1)c1ccc(C(=O)N[C@@H](CCC(=O)O)C(=O)O)cc1 [METHOTREXATE],7.43,,growth at 0.37 µM [7]: 14.3%; Activity [8]: 77.3%; Activity [9]: 16%; Activity [10]: 96.6%
Cl.NC1=NC2(CCCC2)N(OCCCOc2ccc(Cl)cc2)C(N)=N1,7.57,8.14,Activity [11]: 90%; Activity [12]: 14.3%; growth at 0.27 µM [13]: 15.2%; Activity [14]: 68%
